Tests used:
[1] = Pyrene fluorescence assay; format: physicochemical
How it was run: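 Pyrene served as fluorescent probe across a dilution series of polypeptide or conjugate. The I₁/I₃ ratio (370−373 nm peak over 381−384 nm peak) was plotted against polypeptide concentration. CAC was taken from the sigmoidal transition, which reflects nanoparticle disassembly and release of pyrene into the aqueous phase.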

HCT116 cells = assay: In vitro cytotoxicity, 72 h treatment; format: cell-based; conditions: Homo sapiens, HCT-116, 72 h
Colo 205 cells = assay: In vitro cytotoxicity, 72 h treatment; format: cell-based; conditions: Homo sapiens, COLO 205, 72 h
[2] = tested on: subcutaneous HCT-116 xenograft; assay: Tumor regression in subcutaneous HCT-116 xenograft model; format: in vivo, mice
[3] = cited from earlier work

Compound	CAC (critical aggregation concentration) [1] [µM]	IC50 (HCT116 cells) [nM]	IC50 (Colo 205 cells) [nM]	tumor volume lower than PBS treated animals ([2]; 12 days after treatment)	median survival time ([2]; HCT-116 xenograft, 25 mg.kg^−1 day 0, 2, 4, Kaplan–Meier, n=6) [days]	plasma half-life [3]
(VPGAG)160–(YG)6–(CGG)8 [ATBP]	3.6	–	–	–	–	–
Nc1ccn([C@@H]2O[C@H](CO)[C@@H](O)C2(F)F)c(=O)n1 [GEM, gemcitabine]	–	4.1	46.4	~ 3 fold	21	~ 10 minutes

From paper PMC6178977 (Advanced functional materials, 2017)
